In paper PMC11184607 (ACS Pharmacology & Translational Science, 2024):
Bridge positions count the residues as written; N and C are the ends. Square brackets hold non-standard residues; d marks the D form. Peptide text beside a SMILES is read from it. * marks the point of attachment. NMe2Val = CC(C)[C@@H](C(=O)*)N(C)C; NMeI = CC[C@H](C)[C@H](NC)C(=O)O; NMeT = CN[C@H](C(=O)O)[C@@H](C)O; NMeL = CN[C@@H](CC(C)C)C(=O)O; dHiv = CC(C)[C@@H](O)C(=O)O; NMeS = CN[C@@H](CO)C(=O)O; dNMeA = CN[C@H](C)C(=O)O

Tests used:
Gluc-U87 cells = test: Viability of adherent GLuc-U87 cells; type: cell-based, human; settings: 0.3–300 nM
GSC line 83 = test: GSC neurosphere viability, 72 h, line 83; type: cell-based, human; settings: read-out: EC50, GSC type 83
[1] = test system: WT and mutant (R66I) Sec61α HCT116 colon cancer cells; test: Viability of WT versus Sec61α R66I mutant HCT116 cells; type: cell-based, human; settings: 72 h and 6 days (3 + 3 day exposure)
U87-MG GBM cells = test: Cell viability; type: cell-based, human; settings: read-out: EC50, U87-MG cells; 72 h
How it was run: (§1)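 Cells are grown at 37 °C in 5% CO2. U87-MG and U251 are in MEM with 10% FBS, SF-268 in DMEM with 10% FBS, and SF-295 in RPMI 1640 with 10% FBS. HUVECs are pooled donors. Exposure is to the test compound (0.1 nM–1 μM) or 0.1% DMSO for 72 h. Viability is read by ATP luminescence as % of vehicle, n = 3 wells. […] comes from a logistic nonlinear fit over three independent comparisons.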

[2] = test system: patient-derived GSCs (M120, MGG6, M76, GBM8, and 157); type: cell-based, human; settings: read-out: EC50, viability of 5/6 GSC lines; 72 h
[3] = test system: HEK293FRT cells expressing WT or mutant (R66I) Sec61α; test: Viability of WT versus Sec61α R66I mutant HEK293 cells; type: cell-based, human; settings: 72 h or 3 + 3 day exposure
How it was run: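 HEK293FRT cells carrying Sec61α R66I, with wild-type comparators, are grown in DMEM with 10% FBS, 6 mM L-glutamine and 1 mM pyruvate. They are exposed to increasing test compound concentrations or 0.1% DMSO for 72 h, or 3 + 3 days to avoid nutrient deprivation. ATP viability is read as % of vehicle, n = 3 wells. Logistic nonlinear fit; ≥3 independent experiments.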

Hsp70 = test: Immunoblot of Hsp70 in U87-MG cells; type: cell-based, human; settings: 1 30 nM, 2 1 μM, 24 h
How it was run: (§2)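 U87-MG cells in MEM with 10% FBS are exposed 24 h to test compound (30 nM or 1 μM) or 0.1% DMSO. Protein-matched lysates (BCA) are run on SDS-PAGE, transferred to PVDF and detected with HRP secondary. Signals are normalized to α-tubulin and expressed relative to control. Three independent experiments; one-way ANOVA then t-test.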

SF-268 GBM cells = test: Cell viability; type: cell-based, human; settings: read-out: EC50, SF-268 cells; 72 h
How it was run: as §1

[4] = test system: UPR markers (BiP, CHOP, sXBP1, GADD34, IRE1) mRNA; test: qPCR of ER stress; type: cell-based, human; settings: 80 nM plus thapsigargin 300 nM, 24 h
How it was run: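 GSC neurospheres (MGG6, 83, M76, GBM8) are treated 24 h with test compound 80 nM, thapsigargin 300 nM, both together, or 0.1% DMSO. BiP, CHOP, sXBP1, GADD34 and IRE1 mRNA are measured by qPCR normalized to GAPDH and expressed as fold-change versus vehicle.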

Hsp90 = test: Immunoblot of Hsp90 in U87-MG cells; type: cell-based, human; settings: 1 30 nM, 2 1 μM, 24 h
How it was run: as §2

GSC 157 neurospheres = test: Neurosphere morphology of GSC 157 by light microscopy; type: cell-based, human; settings: 100 nM, 24 h, relative to control-treated cells
How it was run: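 Patient-derived GSC 157 cells are dissociated from tumour and expanded as neurospheres in medium with heparin 2 μg/mL, EGF 20 ng/mL and bFGF 10 ng/mL. Neurospheres receive test compound at 100 nM for 24 h. Morphology and neurosphere size are compared with control-treated cells.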

BiP = test: Immunoblot of BiP expression; type: cell-based, human
U251 GBM cells = test: Cell viability; type: cell-based, human; settings: read-out: EC50, U251 cells; 72 h
How it was run: as §1

subcutaneous xenografts = settings: unmodified natural product; cited from earlier work

SMILES: CC[C@H](C)[C@H]1C(=O)N[C@@H](C)C(=O)N(C)[C@@H](CC(C)C)C(=O)N[C@@H](Cc2ccc(OC)cc2)C(=O)N(C)[C@H](C)C(=O)O[C@H](C)[C@H](N(C)C(=O)[C@H](CC(C)C)N(C)C(=O)[C@H](COC)N(C)C(=O)[C@H](OC(=O)[C@H](C(C)C)N(C)C)C(C)C)C(=O)N(C)[C@@H](COC)C(=O)N1C [compound 1, Coibamide A] (NMe2Val-[dHiv][NMeS](Me)[NMeL][NMeT][NMeS](Me)[NMeI]A[NMeL]Y(Me)[dNMeA]; ester 4-C)
- Cell viability at 18 h (Gluc-U87 cells): no change in cell viability
- EC50 (GSC line 83): ~100 nM
- Effect of Sec61α R66I mutation on cytotoxic response relative to WT HCT116 cells [1]: mild resistance
- EC50 (U87-MG GBM cells): 18 nM
- EC50 [2]: < 4 nM
- Response of mutant Sec61(R66I) HEK293 cells relative to WT [3]: resistant
- Hsp70 expression (Hsp70): upregulation
- EC50 (SF-268 GBM cells): > 700 nM
- Effect on thapsigargin-induced upregulation of all UPR markers, GSC line MGG6 [4]: almost completely abrogated
- Hsp90 expression (Hsp90): upregulation
- Change in neurosphere morphology (GSC 157 neurospheres): reduction in neurosphere size
- BiP expression, GSC line 83 (BiP; 1 250 nM and 500 nM, 2 3 µM, 72 h): decrease
- BiP protein expression, GSC MGG6 neurospheres and adherent U87-MG cells (BiP; immunoblot, 24 h): downregulation
- EC50 (U251 GBM cells): > 700 nM
- Safety after repeat dosing in mice bearing subcutaneous xenografts (subcutaneous xenografts): adverse safety profile
